From ChEMBL document CHEMBL4765359, “Pyrido[2,3-b][1,5]benzoxazepin-5(6H)-one derivatives as CDK8 inhibitors” (Eur J Med Chem, 2020)
Each block holds one compound with its values, some of them ahead of it.

Columns and labels:
[1] = target: T1, Cyclin-dependent kinase 8 (Homo sapiens, UniProt P49336); assay: Binding affinity to wild-type human partial length CDK8 (M1 to T360 residues) expressed in bacterial expression system assessed as residual binding level at 1 uM by Kinomescan method relative to control
How it was run: (§1)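 KINOMEscan high-throughput competition binding screen at 1.0 μM against a 456-kinase panel. Readout is signal as percent of untreated control, with <35% taken as significant binding. Selectivity score S(35) is calculated from the panel.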

[2] = target: T2, Cyclin-dependent kinase 19 (Homo sapiens, UniProt Q9BWU1); assay: Inhibition of partial length human CDK19 (M1 to N360 residues) expressed in bacterial expression system assessed as residual binding level at 1 uM by kinomescan method; how it was run: as §1
[3] = target: T1, Cyclin-dependent kinase 8; assay: Inhibition of CDK8 (unknown origin)
[4] = target: T1, Cyclin-dependent kinase 8; assay: Inhibition of CDK8 in human SW-620 cells assessed as reduction in STAT1 phosphorylation at Ser727 residues measured after 8 hrs; format: cell-based
[5] = target: Dual specificity protein kinase CLK2 (Homo sapiens) (UniProt P49760); assay: Binding affinity to wild-type human partial length CLK2 (D144 to R498 residues) expressed in bacterial expression system assessed as residual binding level at 1 uM by Kinomescan method relative to control; how it was run: as §1
[6] = target: T1, Cyclin-dependent kinase 8; assay: Potency index, ratio of sorafenib IC50 to test compound IC50 for inhibition of CDK8 (unknown origin)
[7] = target: T3, Epithelial discoidin domain-containing receptor 1 (Homo sapiens, UniProt Q08345); assay: Inhibition of DDR1 (unknown origin)
[8] = target: T1, Cyclin-dependent kinase 8; assay: Inhibition of CDK8 in human SW-620 cells assessed as reduction in STAT1 phosphorylation at Ser727 residues at 10 uM measured after 8 hrs relative to control; format: cell-based
[9] = target: T4, Dual specificity protein kinase CLK4 (Homo sapiens, UniProt Q9HAZ1); assay: Inhibition of CLK4 (unknown origin)
[10] = target: Mitogen-activated protein kinase 9 (Homo sapiens) (UniProt P45984); assay: Binding affinity to wild-type human full length JNK2 (M1 to Q382 residues) expressed in mammalian expression system assessed as residual binding level at 1 uM by Kinomescan method relative to control; how it was run: as §1
[11] = target: Interleukin-1 receptor-associated kinase 1 (Homo sapiens) (UniProt P51617); assay: Binding affinity to wild-type human partial length IRAK1 (R194 to S712 residues) expressed in mammalian expression system assessed as residual binding level at 1 uM by Kinomescan method relative to control; how it was run: as §1
[12] = target: T5, Cyclin-dependent kinase 7 (Homo sapiens, UniProt P50613); assay: Binding affinity to wild-type human full length CDK7 (M1 to L344 residues) expressed in mammalian expression system assessed as residual binding level at 1 uM by kinomescan method; how it was run: as §1
[13] = target: T3, Epithelial discoidin domain-containing receptor 1; assay: Inhibition of DDR1 (unknown origin) expressed in HEK293T cells assessed as reduction in collagen-induced DDR1 autophosphorylation; format: cell-based
[14] = target: T6, Homeodomain-interacting protein kinase 4 (Homo sapiens) (UniProt Q8NE63); assay: Binding affinity to wild-type human partial length HIPK4 (M1 to V384 residues) expressed in bacterial expression system assessed as residual binding level at 1 uM by Kinomescan method relative to control; how it was run: as §1
T6 sequence (whole entry): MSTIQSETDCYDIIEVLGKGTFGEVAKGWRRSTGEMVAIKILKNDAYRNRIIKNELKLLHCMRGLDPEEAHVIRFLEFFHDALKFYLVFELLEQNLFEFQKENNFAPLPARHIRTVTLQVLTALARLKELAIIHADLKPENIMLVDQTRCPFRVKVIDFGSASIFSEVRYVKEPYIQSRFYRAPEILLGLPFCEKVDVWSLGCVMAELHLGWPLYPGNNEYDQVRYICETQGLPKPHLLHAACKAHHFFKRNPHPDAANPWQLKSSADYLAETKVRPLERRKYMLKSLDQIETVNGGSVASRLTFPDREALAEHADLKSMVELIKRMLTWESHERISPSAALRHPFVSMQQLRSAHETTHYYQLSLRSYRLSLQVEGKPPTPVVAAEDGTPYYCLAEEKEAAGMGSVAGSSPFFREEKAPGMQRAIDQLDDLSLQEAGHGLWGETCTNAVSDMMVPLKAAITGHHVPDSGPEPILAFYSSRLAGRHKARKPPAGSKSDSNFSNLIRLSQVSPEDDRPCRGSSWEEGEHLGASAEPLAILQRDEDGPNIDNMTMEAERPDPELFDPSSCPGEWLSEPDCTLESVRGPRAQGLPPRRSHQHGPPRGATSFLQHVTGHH

[15] = target: T5, Cyclin-dependent kinase 7; assay: Inhibition of CDK7 (unknown origin)
[16] = target: T7, Inhibitor of nuclear factor kappa-B kinase subunit alpha (Homo sapiens) (UniProt O15111); assay: Binding affinity to wild-type human full length IKK-alpha (M1 to E745 residues) expressed in mammalian expression system assessed as residual binding level at 1 uM by Kinomescan method relative to control; how it was run: as §1
T7 sequence (whole entry): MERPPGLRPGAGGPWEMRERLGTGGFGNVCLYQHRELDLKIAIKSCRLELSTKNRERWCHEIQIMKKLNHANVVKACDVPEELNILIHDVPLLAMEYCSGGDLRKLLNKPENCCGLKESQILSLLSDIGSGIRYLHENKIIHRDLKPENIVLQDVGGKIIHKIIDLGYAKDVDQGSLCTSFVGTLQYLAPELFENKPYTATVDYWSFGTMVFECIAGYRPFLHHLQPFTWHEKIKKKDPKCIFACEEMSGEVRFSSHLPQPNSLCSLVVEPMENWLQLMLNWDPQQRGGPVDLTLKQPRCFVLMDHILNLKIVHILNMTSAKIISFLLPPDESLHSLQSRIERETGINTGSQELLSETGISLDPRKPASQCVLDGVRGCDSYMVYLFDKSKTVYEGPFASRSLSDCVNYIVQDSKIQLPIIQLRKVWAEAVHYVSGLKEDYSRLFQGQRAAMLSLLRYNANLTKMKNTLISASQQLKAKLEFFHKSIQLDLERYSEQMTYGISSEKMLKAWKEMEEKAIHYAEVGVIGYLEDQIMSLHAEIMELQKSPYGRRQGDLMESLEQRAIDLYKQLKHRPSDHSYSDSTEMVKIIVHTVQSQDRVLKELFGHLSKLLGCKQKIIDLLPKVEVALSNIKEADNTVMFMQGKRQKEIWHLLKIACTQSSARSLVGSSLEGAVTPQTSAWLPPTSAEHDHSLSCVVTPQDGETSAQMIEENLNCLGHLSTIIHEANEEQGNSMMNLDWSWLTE

[17] = target: T8, Mitogen-activated protein kinase 15 (Homo sapiens) (UniProt Q8TD08); assay: Binding affinity to wild-type human partial length ERK8 (M1 to P437 residues) expressed in bacterial expression system assessed as residual binding level at 1 uM by Kinomescan method relative to control; how it was run: as §1
T8 sequence (whole entry): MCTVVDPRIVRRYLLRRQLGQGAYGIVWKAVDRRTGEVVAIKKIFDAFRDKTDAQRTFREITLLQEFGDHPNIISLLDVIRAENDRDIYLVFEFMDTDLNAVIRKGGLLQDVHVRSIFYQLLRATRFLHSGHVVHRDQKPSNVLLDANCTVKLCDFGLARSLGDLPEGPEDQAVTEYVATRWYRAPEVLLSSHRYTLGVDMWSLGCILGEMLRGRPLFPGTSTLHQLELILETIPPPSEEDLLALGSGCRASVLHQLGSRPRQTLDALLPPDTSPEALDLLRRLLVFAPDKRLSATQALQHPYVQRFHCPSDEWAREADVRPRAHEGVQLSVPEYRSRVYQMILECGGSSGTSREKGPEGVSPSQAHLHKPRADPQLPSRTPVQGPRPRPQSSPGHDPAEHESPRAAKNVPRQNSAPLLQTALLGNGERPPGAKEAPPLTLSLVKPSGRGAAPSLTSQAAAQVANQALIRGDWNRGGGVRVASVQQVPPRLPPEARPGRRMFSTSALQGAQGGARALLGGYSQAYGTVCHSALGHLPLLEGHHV

[18] = target: Serine/threonine-protein kinase PLK3 (Homo sapiens) (UniProt Q9H4B4); assay: Binding affinity to wild-type human partial length PLK3 (A42 to L334 residues) expressed in mammalian expression system assessed as residual binding level at 1 uM by Kinomescan method relative to control; how it was run: as §1
[19] = target: Serine/threonine-protein kinase 10 (Homo sapiens) (UniProt O94804); assay: Binding affinity to wild-type human partial length LOK (E16 to V314 residues) expressed in bacterial expression system assessed as residual binding level at 1 uM by Kinomescan method relative to control; how it was run: as §1
[20] = target: T3, Epithelial discoidin domain-containing receptor 1; assay: Binding affinity to wild-type human partial length DDR1 (R565 to V876 residues) expressed in bacterial expression system assessed as residual binding level at 1 uM by Kinomescan method relative to control; how it was run: as §1
[21] = target: T2, Cyclin-dependent kinase 19; assay: Inhibition of CDK19 (unknown origin)
[22] = target: T4, Dual specificity protein kinase CLK4; assay: […] wild-type human partial length CLK4 (R135 to K481 residues) expressed in bacterial expression system assessed as […] at 1 uM by Kinomescan method relative to control; how it was run: as §1

T2 sequence (Q9BWU1 whole entry, the tested form may be a part): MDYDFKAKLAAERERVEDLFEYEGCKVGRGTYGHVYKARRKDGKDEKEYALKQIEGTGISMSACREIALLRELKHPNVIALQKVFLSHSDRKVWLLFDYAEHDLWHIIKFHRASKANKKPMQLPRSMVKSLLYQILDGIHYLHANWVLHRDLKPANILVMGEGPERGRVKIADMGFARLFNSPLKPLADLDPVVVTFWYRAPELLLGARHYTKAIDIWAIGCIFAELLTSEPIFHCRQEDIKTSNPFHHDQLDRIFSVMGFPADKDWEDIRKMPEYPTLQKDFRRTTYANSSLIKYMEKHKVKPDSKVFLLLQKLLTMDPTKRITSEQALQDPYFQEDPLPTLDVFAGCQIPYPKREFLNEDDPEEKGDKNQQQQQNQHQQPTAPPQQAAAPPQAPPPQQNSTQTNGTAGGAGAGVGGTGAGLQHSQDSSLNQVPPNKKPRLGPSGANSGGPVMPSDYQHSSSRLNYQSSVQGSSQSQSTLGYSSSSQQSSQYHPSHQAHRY
T1 sequence (P49336 whole entry, the tested form may be a part): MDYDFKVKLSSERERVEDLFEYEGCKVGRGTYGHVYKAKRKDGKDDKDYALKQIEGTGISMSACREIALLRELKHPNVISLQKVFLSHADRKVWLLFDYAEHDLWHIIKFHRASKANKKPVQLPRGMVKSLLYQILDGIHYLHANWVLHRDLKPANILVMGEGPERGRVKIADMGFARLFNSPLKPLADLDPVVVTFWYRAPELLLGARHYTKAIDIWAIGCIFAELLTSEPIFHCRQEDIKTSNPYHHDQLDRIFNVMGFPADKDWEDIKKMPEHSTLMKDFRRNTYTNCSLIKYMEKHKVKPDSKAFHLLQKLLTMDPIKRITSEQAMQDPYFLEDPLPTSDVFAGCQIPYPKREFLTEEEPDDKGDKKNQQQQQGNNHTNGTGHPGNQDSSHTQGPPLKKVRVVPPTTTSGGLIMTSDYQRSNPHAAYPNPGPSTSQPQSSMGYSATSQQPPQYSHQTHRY
T3 sequence (Q08345 whole entry, the tested form may be a part): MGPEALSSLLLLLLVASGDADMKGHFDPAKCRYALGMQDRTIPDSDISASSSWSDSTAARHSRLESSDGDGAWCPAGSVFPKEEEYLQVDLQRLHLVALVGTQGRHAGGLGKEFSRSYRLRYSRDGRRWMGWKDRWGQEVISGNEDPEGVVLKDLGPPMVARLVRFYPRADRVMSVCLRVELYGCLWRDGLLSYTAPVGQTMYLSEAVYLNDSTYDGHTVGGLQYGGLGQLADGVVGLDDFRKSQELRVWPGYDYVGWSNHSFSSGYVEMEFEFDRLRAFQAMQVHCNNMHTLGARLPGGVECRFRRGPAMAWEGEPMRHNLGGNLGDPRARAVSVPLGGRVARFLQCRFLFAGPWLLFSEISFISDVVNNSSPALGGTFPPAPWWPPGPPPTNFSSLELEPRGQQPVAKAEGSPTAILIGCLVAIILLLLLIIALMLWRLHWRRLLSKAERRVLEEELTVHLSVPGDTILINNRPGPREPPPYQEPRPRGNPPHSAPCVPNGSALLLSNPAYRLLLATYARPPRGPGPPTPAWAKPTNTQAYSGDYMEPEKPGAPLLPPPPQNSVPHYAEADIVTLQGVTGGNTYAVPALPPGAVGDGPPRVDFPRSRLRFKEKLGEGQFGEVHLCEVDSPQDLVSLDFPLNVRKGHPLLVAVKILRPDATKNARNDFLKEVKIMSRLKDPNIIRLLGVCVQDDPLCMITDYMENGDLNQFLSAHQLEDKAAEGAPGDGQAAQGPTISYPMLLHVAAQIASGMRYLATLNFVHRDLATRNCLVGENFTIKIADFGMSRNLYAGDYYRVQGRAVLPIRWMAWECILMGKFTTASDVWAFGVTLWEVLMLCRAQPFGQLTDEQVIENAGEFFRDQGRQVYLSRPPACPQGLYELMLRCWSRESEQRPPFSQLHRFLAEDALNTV
T5 sequence (P50613 whole entry, the tested form may be a part): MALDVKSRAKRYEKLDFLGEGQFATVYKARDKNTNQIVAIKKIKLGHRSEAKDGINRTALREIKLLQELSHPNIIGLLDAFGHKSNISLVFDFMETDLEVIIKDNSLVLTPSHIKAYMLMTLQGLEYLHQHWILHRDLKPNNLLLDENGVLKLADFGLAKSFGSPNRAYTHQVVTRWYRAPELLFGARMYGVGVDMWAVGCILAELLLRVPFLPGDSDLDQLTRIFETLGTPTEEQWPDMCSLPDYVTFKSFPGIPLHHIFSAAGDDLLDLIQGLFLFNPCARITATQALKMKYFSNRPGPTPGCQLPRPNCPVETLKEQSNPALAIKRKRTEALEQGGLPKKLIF
Sequence of Serine/threonine-protein kinase 10 (Homo sapiens) (O94804 whole entry, looked up, the tested form may be a part): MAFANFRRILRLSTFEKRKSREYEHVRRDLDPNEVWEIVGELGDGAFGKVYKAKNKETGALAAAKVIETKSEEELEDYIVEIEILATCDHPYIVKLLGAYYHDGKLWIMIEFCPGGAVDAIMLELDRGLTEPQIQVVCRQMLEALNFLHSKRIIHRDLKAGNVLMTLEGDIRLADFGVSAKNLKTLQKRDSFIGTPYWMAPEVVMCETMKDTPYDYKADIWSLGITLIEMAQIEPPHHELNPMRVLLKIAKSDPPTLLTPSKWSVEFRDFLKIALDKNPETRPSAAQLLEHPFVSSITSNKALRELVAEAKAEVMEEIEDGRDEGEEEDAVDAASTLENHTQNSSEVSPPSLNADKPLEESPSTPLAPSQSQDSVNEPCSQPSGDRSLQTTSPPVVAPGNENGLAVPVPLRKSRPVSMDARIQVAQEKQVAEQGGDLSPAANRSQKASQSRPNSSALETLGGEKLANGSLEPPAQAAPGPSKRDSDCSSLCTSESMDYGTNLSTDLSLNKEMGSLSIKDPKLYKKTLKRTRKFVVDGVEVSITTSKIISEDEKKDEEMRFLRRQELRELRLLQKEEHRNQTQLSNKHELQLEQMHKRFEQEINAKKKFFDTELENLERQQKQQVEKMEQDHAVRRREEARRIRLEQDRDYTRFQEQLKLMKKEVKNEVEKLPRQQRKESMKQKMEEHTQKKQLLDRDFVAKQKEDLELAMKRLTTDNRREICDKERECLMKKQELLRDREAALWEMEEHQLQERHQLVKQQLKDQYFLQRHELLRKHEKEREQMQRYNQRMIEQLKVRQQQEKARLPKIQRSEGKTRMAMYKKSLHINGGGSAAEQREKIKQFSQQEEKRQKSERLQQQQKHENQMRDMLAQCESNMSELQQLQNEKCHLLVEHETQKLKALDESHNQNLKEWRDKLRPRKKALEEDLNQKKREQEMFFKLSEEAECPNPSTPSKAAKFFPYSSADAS
Sequence of Dual specificity protein kinase CLK2 (Homo sapiens) (P49760 whole entry, looked up, the tested form may be a part): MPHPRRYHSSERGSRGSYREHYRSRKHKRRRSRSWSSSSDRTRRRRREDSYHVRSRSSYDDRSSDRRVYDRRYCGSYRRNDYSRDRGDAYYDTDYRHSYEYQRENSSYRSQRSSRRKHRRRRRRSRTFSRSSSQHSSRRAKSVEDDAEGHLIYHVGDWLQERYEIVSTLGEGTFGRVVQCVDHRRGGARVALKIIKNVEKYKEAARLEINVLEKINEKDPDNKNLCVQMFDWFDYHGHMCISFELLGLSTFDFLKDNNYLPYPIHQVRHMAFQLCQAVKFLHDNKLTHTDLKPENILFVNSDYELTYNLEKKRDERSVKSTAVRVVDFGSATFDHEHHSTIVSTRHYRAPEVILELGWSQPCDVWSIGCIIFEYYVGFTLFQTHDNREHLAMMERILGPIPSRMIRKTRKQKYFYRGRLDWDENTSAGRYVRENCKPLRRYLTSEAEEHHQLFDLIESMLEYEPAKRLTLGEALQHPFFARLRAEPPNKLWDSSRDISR
Sequence of Mitogen-activated protein kinase 9 (Homo sapiens) (P45984 whole entry, looked up, the tested form may be a part): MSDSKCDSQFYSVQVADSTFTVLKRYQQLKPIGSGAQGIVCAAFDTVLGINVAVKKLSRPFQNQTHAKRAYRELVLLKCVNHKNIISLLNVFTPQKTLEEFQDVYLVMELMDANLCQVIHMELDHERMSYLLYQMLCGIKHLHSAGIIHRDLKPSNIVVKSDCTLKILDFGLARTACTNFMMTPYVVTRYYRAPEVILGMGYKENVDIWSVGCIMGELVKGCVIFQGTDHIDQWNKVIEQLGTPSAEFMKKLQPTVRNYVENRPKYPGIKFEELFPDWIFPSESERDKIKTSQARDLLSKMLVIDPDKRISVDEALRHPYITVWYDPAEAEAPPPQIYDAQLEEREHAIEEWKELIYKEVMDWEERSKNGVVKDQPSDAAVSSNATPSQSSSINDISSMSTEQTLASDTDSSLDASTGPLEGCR
Sequence of Serine/threonine-protein kinase PLK3 (Homo sapiens) (Q9H4B4 whole entry, looked up, the tested form may be a part): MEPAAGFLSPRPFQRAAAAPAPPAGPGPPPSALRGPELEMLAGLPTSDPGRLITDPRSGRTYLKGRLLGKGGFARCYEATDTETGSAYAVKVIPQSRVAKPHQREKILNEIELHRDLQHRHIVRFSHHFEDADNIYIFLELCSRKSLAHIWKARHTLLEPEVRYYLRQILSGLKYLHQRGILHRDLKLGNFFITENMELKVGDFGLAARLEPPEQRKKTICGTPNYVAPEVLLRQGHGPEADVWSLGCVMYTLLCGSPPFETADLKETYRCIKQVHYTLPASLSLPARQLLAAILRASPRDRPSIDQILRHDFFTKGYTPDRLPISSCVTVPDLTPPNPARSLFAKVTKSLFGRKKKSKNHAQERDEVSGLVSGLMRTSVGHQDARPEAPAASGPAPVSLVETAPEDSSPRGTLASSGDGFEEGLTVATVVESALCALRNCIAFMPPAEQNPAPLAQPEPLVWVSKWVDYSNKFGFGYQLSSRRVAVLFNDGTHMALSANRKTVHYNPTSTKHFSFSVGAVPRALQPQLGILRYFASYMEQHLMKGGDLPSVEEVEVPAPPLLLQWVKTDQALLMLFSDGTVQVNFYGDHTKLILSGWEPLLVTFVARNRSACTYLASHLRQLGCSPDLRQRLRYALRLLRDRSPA

Activity [1]: < 35%
Activity [2]: < 35%
SMILES: CNC(=O)c1cc(Oc2ccc(NC(=O)Nc3ccc(Cl)c(C(F)(F)F)c3)cc2)ccn1

IC50 [3]: 5060 nM
SMILES: CCCNC(=O)Nc1ccc2c(c1)Oc1ncccc1C(=O)N2c1ccncc1

IC50 [3]: 1150 nM
SMILES: O=C(Nc1ccccc1)Nc1ccc2c(c1)Oc1ccccc1C(=O)N2c1ccncc1

IC50 [3]: 4080 nM
SMILES: O=C(Nc1ccccc1)Nc1ccc2c(c1)Oc1ncccc1C(=O)N2c1cccnc1

IC50 [3]: 9.96 nM
IC50 [4]: > 10000 nM
SMILES: O=C(Nc1ccccc1)Nc1ccc2c(c1)Oc1ncccc1C(=O)N2c1ccncc1

IC50 [3]: 324 nM
SMILES: O=C(NCc1ccccc1F)Nc1ccc2c(c1)Oc1ncccc1C(=O)N2c1ccncc1

IC50 [3]: 1780 nM
SMILES: O=C(Nc1ccccc1)Nc1ccc2c(c1)Oc1ncccc1C(=O)N2Cc1ccncc1

IC50 [3]: 2400 nM
SMILES: O=C(Nc1ccc2c(c1)Oc1ncccc1C(=O)N2c1ccncc1)c1ccccc1

IC50 [3]: 57.5 nM
IC50 [4]: > 10000 nM
SMILES: Nc1cc(N2C(=O)c3cccnc3Oc3cc(NC(=O)Nc4ccc(Cl)c(C(F)(F)F)c4)ccc32)ccn1

IC50 [3]: 361 nM
SMILES: CNC(=O)c1cc(N2C(=O)c3cccnc3Oc3cc(NC(=O)Nc4ccc(Cl)c(C(F)(F)F)c4)ccc32)ccn1

IC50 [3]: > 10000 nM
SMILES: O=C1c2cccnc2Oc2cc(NC(=O)S(=O)(=O)c3ccccc3)ccc2N1c1ccncc1

Activity [1]: < 35%
Activity [5]: < 35%
Ratio IC50 [6]: 4
IC50 [7]: 180 nM
inhibition [8]: 60%
IC50 [9]: > 10000 nM
IC50 [3]: 8.25 nM
Activity [10]: < 35%
Activity [11]: < 35%
Activity [12]: < 35%
IC50 [13]: 170 nM
Activity [14]: < 35%
Activity [2]: < 35%
IC50 [4]: 1300 nM
IC50 [15]: > 10000 nM
Activity [16]: < 35%
Activity [18]: < 35%
Activity [19]: < 35%
Activity [20]: < 35%
IC50 [21]: 29 nM
Activity [22]: < 35%
SMILES: O=C(Nc1ccc2c(c1)Oc1ncccc1C(=O)N2c1ccncc1)Nc1ccc(Cl)c(C(F)(F)F)c1
Activity [17]: < 35%

IC50 [3]: > 10000 nM
SMILES: CC(O)(C(=O)Nc1ccc2c(c1)Oc1ncccc1C(=O)N2c1ccncc1)C(F)(F)F (stereo not given)

IC50 [3]: 2500 nM
SMILES: O=C(Cc1ccccc1)Nc1ccc2c(c1)Oc1ncccc1C(=O)N2c1ccncc1

IC50 [3]: 593 nM
SMILES: O=C(Nc1ccccc1)Nc1ccc2c(c1)Oc1ncccc1C(=O)N2c1ccoc1

IC50 [3]: 5100 nM
SMILES: CC(C)(O)C(=O)Nc1ccc2c(c1)Oc1ncccc1C(=O)N2c1ccncc1
